Experimental findings from PubChem BioAssay AID623954 (The Scripps Research Institute Molecular Screening Center, 2012) are described below.

Each structure is given as a SMILES string. The source made the active and inactive calls.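 Rule for the calls: active = recombinant frequency cut at least fourfold versus the solvent-only control; inactive = reduction in recombinant frequency below fourfold.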

The assay deals with E. coli recBCD-deletion with H. pylori AddAB/RecA, Hfr recombination, colony count. The assay is described as follows: recombination inhibition in AddAB/RecA E. coli, late-stage follow-up, counter-screen for AddAB inhibitor project, colony formation, p(addAB), p(recA), 100 µM (AID 623954). The note with it: at 100 µM; stronger effect = higher value. In short, it runs like this:
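system = ΔrecBCD E. coli with H. pylori AddAB/RecA plasmids | benchmarks = DMSO vehicle as reference control | probe or stimulus = HfrH E. coli donor mixed 1:10 with recipient | repeats = duplicate experiments | technique = colony counts of His+ StrR recombinants on selective plates | compound = single dose of 100 µM compound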
(In general: Counterscreens check selectivity or assay interference.)
Turning to `CNC(=O)c1c(NC(=O)c2nc(SCc3ccccc3)ncc2Cl)sc2c1CCCC2`, the fold reduction of recombinant frequency was 2 (inactive).
Consider `CCn1cc(C(=O)O)c(=O)c2cc(F)c(N3CCN(C(=S)Nc4cccc(C(F)(F)F)c4)CC3)cc21`, for which the fold reduction of recombinant frequency is 8.
The figure for `N#Cc1c(NC(=O)c2ccc([N+](=O)[O-])o2)sc2c1CCC2` is 20.
